# Results from ChEMBL document CHEMBL1221342, “Synthesis and in vitro antitumor activity of new 4,5-dihydropyrazole derivatives” (Bioorg Med Chem, 2010).
# Experiments:
# Type in all cases: functional
# CCRF-CEM = experiment: Growth inhibition of human CCRF-CEM cells after 48 hrs by SRB assay
# In short: (§1)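 NCI 60-cell-line screen. Cells grown in RPMI1640 with 5% fetal calf serum and 2 mM L-glutamine, with inoculum density set by cell line. Preincubated 24 h, then given compound in DMSO at 10^-4 to 10^-8 M (five 10-fold steps) for 48 h continuous exposure. Growth measured by SRB protein assay. GI50, TGI and LC50 reported as –log molar.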
# HL-60(TB) = experiment: Growth inhibition of human HL-60(TB) cells after 48 hrs by SRB assay; conditions: HL-60, 48 h
# In short: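 NCI 60-cell-line screen: cells grown in RPMI1640 with 5% fetal calf serum and 2 mM L-glutamine, preincubated 24 h, then exposed to compound in DMSO at five concentrations (10^-4 to 10^-8 M) for 48 h continuous exposure. Growth estimated by sulforhodamine B protein assay; reported as pGI50 (-log molar concentration inhibiting net cell growth by 50%).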
# MOLT-4 = experiment: Growth inhibition of human MOLT4 cells after 48 hrs by SRB assay; conditions: MOLT-4, 48 h; in short: as §1
# SR = experiment: Growth inhibition of human SR cells after 48 hrs by SRB assay; in short: as §1
# EKVX = experiment: Growth inhibition of human EKVX cells after 48 hrs by SRB assay; in short: as §1
# NCI-H460 = experiment: Growth inhibition of human NCI-H460 cells after 48 hrs by SRB assay; conditions: NCI-H460, 48 h; in short: as §1
# HCT-116 = experiment: Growth inhibition of human HCT116 cells after 48 hrs by SRB assay; conditions: HCT-116, 48 h; in short: as §1
# HCT-15 = experiment: Growth inhibition of human HCT15 cells after 48 hrs by SRB assay; conditions: HCT-15, 48 h; in short: as §1
# KM12 = experiment: Growth inhibition of human KM12 cells after 48 hrs by SRB assay; conditions: KM12, 48 h; in short: as §1
# SW-620 = experiment: Growth inhibition of human SW620 cells after 48 hrs by SRB assay; conditions: SW-620, 48 h; in short: as §1
# SF-268 = experiment: Growth inhibition of human SF268 cells after 48 hrs by SRB assay; conditions: SF-268, 48 h; in short: as §1
# SF-539 = experiment: Growth inhibition of human SF539 cells after 48 hrs by SRB assay; conditions: SF-539, 48 h; in short: as §1
# SNB-75 = experiment: Growth inhibition of human SNB75 cells after 48 hrs by SRB assay; conditions: SNB-75, 48 h; in short: as §1
# U-251 = experiment: Growth inhibition of human U251 cells after 48 hrs by SRB assay; conditions: U-251, 48 h; in short: as §1
# Malme-3M = experiment: Growth inhibition of human MALME-3M cells after 48 hrs by SRB assay; in short: as §1
# MDA-MB-435 = experiment: Growth inhibition of human MDA-MB-435 cells after 48 hrs by SRB assay; conditions: MDA-MB-435, 48 h; in short: as §1
# SK-MEL-5 = experiment: Growth inhibition of human SK-MEL-5 cells after 48 hrs by SRB assay; conditions: SK-MEL-5, 48 h; in short: as §1
# UACC-62 = experiment: Growth inhibition of human UACC62 cells after 48 hrs by SRB assay; conditions: UACC-62, 48 h; in short: as §1
# OVCAR-4 = experiment: Growth inhibition of human OVCAR4 cells after 48 hrs by SRB assay; conditions: OVCAR-4, 48 h; in short: as §1
# NCI/ADR-RES = experiment: Growth inhibition of human NCI/ADR-RES cells after 48 hrs by SRB assay; in short: as §1
# SK-OV-3 = experiment: Growth inhibition of human SKOV3 cells after 48 hrs by SRB assay; conditions: SK-OV-3, 48 h; in short: as §1
# 786-0 = experiment: Growth inhibition of human 786-0 cells after 48 hrs by SRB assay; conditions: 786-0, 48 h; in short: as §1
# A498 = experiment: Growth inhibition of human A498 cells after 48 hrs by SRB assay; conditions: A498, 48 h; in short: as §1
# RXF 393 = experiment: Growth inhibition of human RXF393 cells after 48 hrs by SRB assay; conditions: RXF 393, 48 h; in short: as §1
# TK-10 = experiment: Growth inhibition of human TK10 cells after 48 hrs by SRB assay; conditions: TK-10, 48 h; in short: as §1
# UO-31 = experiment: Growth inhibition of human UO31 cells after 48 hrs by SRB assay; conditions: UO-31, 48 h; in short: as §1
# PC-3 = experiment: Growth inhibition of human PC3 cells after 48 hrs by SRB assay; conditions: PC-3, 48 h; in short: as §1
# DU-145 = experiment: Growth inhibition of human DU145 cells after 48 hrs by SRB assay; conditions: DU-145, 48 h; in short: as §1
# MCF7 = experiment: Growth inhibition of human MCF7 cells after 48 hrs by SRB assay; conditions: MCF7, 48 h; in short: as §1
# [1] = Growth inhibition of human Hs 578T cells after 48 hrs by SRB assay; in short: as §1
# BT-549 = experiment: Growth inhibition of human BT549 cells after 48 hrs by SRB assay; conditions: BT-549, 48 h; in short: as §1
# T47D = experiment: Growth inhibition of human T47D cells after 48 hrs by SRB assay; in short: as §1
# MDA-MB-468 = experiment: Growth inhibition of human MDA-MB-468 cells after 48 hrs by SRB assay; conditions: MDA-MB-468, 48 h; in short: as §1
smiles,measurement,setting,value
COc1ccc(C2CC(c3cc(OC)c(OC)c(OC)c3)=NN2)cc1 (stereo not given),GI50,CCRF-CEM,6.31 µM
same,TGI,CCRF-CEM; read-out: pTGI (converted),> 100 µM
same,GI50,HL-60(TB),2 µM
same,TGI,HL-60(TB); read-out: pTGI (converted),12.6 µM
same,GI50,MOLT-4,5.01 µM
same,TGI,MOLT-4; read-out: pTGI (converted),25.1 µM
same,GI50,SR,1 µM
same,TGI,SR; read-out: pTGI (converted),3.98 µM
same,GI50,EKVX,10 µM
same,TGI,EKVX; read-out: pTGI (converted),> 100 µM
same,GI50,NCI-H460,3.16 µM
same,TGI,NCI-H460; read-out: pTGI (converted),30.2 µM
same,GI50,HCT-116,3.98 µM
same,TGI,HCT-116; read-out: pTGI (converted),> 100 µM
same,GI50,HCT-15,3.16 µM
same,TGI,HCT-15; read-out: pTGI (converted),> 100 µM
same,GI50,KM12,3.98 µM
same,TGI,KM12; read-out: pTGI (converted),> 100 µM
same,GI50,SW-620,5.01 µM
same,TGI,SW-620; read-out: pTGI (converted),> 100 µM
same,GI50,SF-268,20 µM
same,TGI,SF-268; read-out: pTGI (converted),> 100 µM
same,GI50,SF-539,6.31 µM
same,TGI,SF-539; read-out: pTGI (converted),39.8 µM
same,GI50,SNB-75,3.98 µM
same,GI50,U-251,3.98 µM
same,TGI,U-251; read-out: pTGI (converted),> 100 µM
same,GI50,Malme-3M,25.1 µM
same,TGI,Malme-3M; read-out: pTGI (converted),> 100 µM
same,GI50,MDA-MB-435,3.16 µM
same,TGI,MDA-MB-435; read-out: pTGI (converted),20 µM
same,GI50,SK-MEL-5,3.98 µM
same,TGI,SK-MEL-5; read-out: pTGI (converted),25.1 µM
same,GI50,UACC-62,7.94 µM
same,TGI,UACC-62; read-out: pTGI (converted),> 100 µM
same,GI50,OVCAR-4,12.6 µM
same,TGI,OVCAR-4; read-out: pTGI (converted),> 100 µM
same,GI50,NCI/ADR-RES,6.31 µM
same,TGI,NCI/ADR-RES; read-out: pTGI (converted),> 100 µM
same,GI50,SK-OV-3,12.6 µM
same,TGI,SK-OV-3; read-out: pTGI (converted),> 100 µM
same,GI50,786-0,20 µM
same,TGI,786-0; read-out: pTGI (converted),> 100 µM
same,GI50,A498,6.31 µM
same,TGI,A498; read-out: pTGI (converted),50.1 µM
same,GI50,RXF 393,10 µM
same,TGI,RXF 393; read-out: pTGI (converted),> 100 µM
same,GI50,TK-10,39.8 µM
same,TGI,TK-10; read-out: pTGI (converted),> 100 µM
same,GI50,UO-31,5.01 µM
same,TGI,UO-31; read-out: pTGI (converted),> 100 µM
same,GI50,PC-3,6.31 µM
same,TGI,PC-3; read-out: pTGI (converted),> 100 µM
same,GI50,DU-145,31.6 µM
same,TGI,DU-145; read-out: pTGI (converted),> 100 µM
same,GI50,MCF7,2.51 µM
same,TGI,MCF7; read-out: pTGI (converted),25.1 µM
same,GI50,[1],15.8 µM
same,TGI,[1]; read-out: pTGI (converted),> 100 µM
same,GI50,BT-549,7.94 µM
same,TGI,BT-549; read-out: pTGI (converted),> 100 µM
same,GI50,T47D,3.98 µM
same,TGI,T47D; read-out: pTGI (converted),> 100 µM
same,GI50,MDA-MB-468,3.98 µM
same,TGI,MDA-MB-468; read-out: pTGI (converted),63.1 µM
